# Source: ChEMBL document CHEMBL1132142, “Extension of the polyanionic cosalane pharmacophore as a strategy for increasing anti-HIV potency” (J Med Chem, 1999)
# What was measured:
# [1] = test system: MT4; assay: The compound was evaluated for cytotoxicity in MT-4 cells; format: functional, Homo sapiens
# Outline: (§1)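 Uninfected cells (CEM-SS or MT-4, per line) were incubated with the drug in a microtiter XTT assay. Viability was expressed as percent of the uninfected drug-free control. CC50 is the concentration causing 50% cell death. Triplicates were run per plate on two sister plates, and the two plate values were averaged.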
# [2] = test system: CEM-SS; assay: The compound was evaluated for inhibition of cytopathic effect of HIV-1 RF in CEM-SS cells; format: functional, cell-based, Homo sapiens
# Outline: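 XTT-based microtiter cytoprotection assay measuring protection from HIV-1-induced cytopathic effect, read as percent of the uninfected drug-free control. EC50 is the concentration giving 50% protection in infected cultures. Results were confirmed by cell-free supernatant reverse transcriptase and p24 levels. Each plate was run in triplicate, and the EC50 values from two sister plates were averaged.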
# [3] = test system: CEM-SS; assay: The compound was evaluated for cytotoxicity in CEM-SS cells; format: functional, Homo sapiens; outline: as §1
# [4] = test system: MT4; assay: The compound was evaluated for inhibition of cytopathic effect of HIV-1 IIIB in MT-4 cells; format: functional, cell-based, Homo sapiens
# [5] = test system: MT4; assay: The compound was evaluated for inhibition of cytopathic effect of HIV-2ROD in MT-4 cells; format: functional, cell-based, Homo sapiens
# [6] = test system: CEM-SS; assay: The compound was evaluated for uM; format: functional, cell-based, Homo sapiens
SMILES,Cytotoxicity [1] [µM],"EC50 ([2]; Homo sapiens, CEM-SS) [µM]",Cytotoxicity [3] [µM],EC50 ([4]; mt4) [µM],EC50 ([5]; mt4) [µM],"EC50 ([4]; Homo sapiens, MT4) [µM]","EC50 ([5]; Homo sapiens, MT4) [µM]",EC50 [6],EC50 ([2]; cem-ss) [µM]
CC(C)CCCC(C)[C@H]1CC[C@H]2[C@@H]3CCC4C[C@@H](CCC=C(c5cc(Cl)c(OCc6ccc([N+](=O)[O-])cc6)c(C(=O)[O-])c5)c5cc(Cl)c(OCc6ccc([N+](=O)[O-])cc6)c(C(=O)[O-])c5)CC[C@]4(C)[C@H]3CC[C@]12C.[Na+].[Na+] (stereo partly specified),>125,78.2,>316,80,33,–,–,–,–
CC(C)CCCC(C)[C@H]1CC[C@H]2[C@@H]3CCC4C[C@@H](CCC=C(c5cc(Cl)c(OCc6ccccc6C(=O)O)c(C(=O)O)c5)c5cc(Cl)c(OCc6ccccc6C(=O)O)c(C(=O)O)c5)CC[C@]4(C)[C@H]3CC[C@]12C (stereo partly specified),37,–,>316,–,–,> 37,> 37,–,–
CC(C)CCCC(C)[C@H]1CC[C@H]2[C@@H]3CCC4C[C@@H](CCC=C(c5cc(Cl)c(OCc6cccc([N+](=O)[O-])c6)c(C(=O)[O-])c5)c5cc(Cl)c(OCc6cccc([N+](=O)[O-])c6)c(C(=O)[O-])c5)CC[C@]4(C)[C@H]3CC[C@]12C.[Na+].[Na+] (stereo partly specified),>125,21.5,>316,48,29,–,–,–,–
CC(C)CCCC(C)[C@H]1CC[C@H]2[C@@H]3CCC4C[C@@H](CCC=C(c5cc(Cl)c(OCc6ccccc6[N+](=O)[O-])c(C(=O)O)c5)c5cc(Cl)c(OCc6ccccc6[N+](=O)[O-])c(C(=O)O)c5)CC[C@]4(C)[C@H]3CC[C@]12C (stereo partly specified),108,–,66,–,–,–,–,Not Active,–
CC(C)CCCC(C)[C@H]1CC[C@H]2[C@@H]3CCC4C[C@@H](CCC=C(c5cc(Cl)c(OCc6ccccc6C(=O)[O-])c(C(=O)[O-])c5)c5cc(Cl)c(OCc6ccccc6C(=O)[O-])c(C(=O)[O-])c5)CC[C@]4(C)[C@H]3CC[C@]12C.[Na+].[Na+].[Na+].[Na+] (stereo partly specified),52,–,>316,22.1,> 52,–,–,–,17.9
CC(C)CCCC(C)[C@H]1CC[C@H]2[C@@H]3CCC4C[C@@H](CCC=C(c5cc(Cl)c(O)c(C(=O)O)c5)c5cc(Cl)c(O)c(C(=O)O)c5)CC[C@]4(C)[C@H]3CC[C@]12C (stereo partly specified),>125,–,>200,–,–,3,4,–,–
CC(C)CCCC(C)[C@H]1CC[C@H]2[C@@H]3CCC4C[C@@H](CCC=C(c5cc(Cl)c(OCc6cccc(C(=O)[O-])c6)c(C(=O)[O-])c5)c5cc(Cl)c(OCc6cccc(C(=O)[O-])c6)c(C(=O)[O-])c5)CC[C@]4(C)[C@H]3CC[C@]12C.[Na+].[Na+].[Na+].[Na+] (stereo partly specified),35,–,>316,2.4,> 35,–,–,–,7.6
CC(C)CCCC(C)[C@H]1CC[C@H]2[C@@H]3CCC4C[C@@H](CCC=C(c5cc(Cl)c(OCc6ccc([N+](=O)[O-])cc6)c(C(=O)O)c5)c5cc(Cl)c(OCc6ccc([N+](=O)[O-])cc6)c(C(=O)O)c5)CC[C@]4(C)[C@H]3CC[C@]12C (stereo partly specified),83,–,>316,–,> 83,> 83,–,Not Active,–
CC(C)CCCC(C)[C@H]1CC[C@H]2[C@@H]3CCC4C[C@@H](CCC=C(c5cc(Cl)c(OCc6cccc(C(=O)O)c6)c(C(=O)O)c5)c5cc(Cl)c(OCc6cccc(C(=O)O)c6)c(C(=O)O)c5)CC[C@]4(C)[C@H]3CC[C@]12C (stereo partly specified),29,5.7,>316,–,–,2.2,> 29,–,–
CC(C)CCCC(C)[C@H]1CC[C@H]2[C@@H]3CCC4C[C@@H](CCC=C(c5cc(Cl)c(OCc6ccccc6[N+](=O)[O-])c(C(=O)[O-])c5)c5cc(Cl)c(OCc6ccccc6[N+](=O)[O-])c(C(=O)[O-])c5)CC[C@]4(C)[C@H]3CC[C@]12C.[Na+].[Na+] (stereo partly specified),99,12.2,>316,–,–,> 125,> 125,–,–
CC(C)CCCC(C)[C@H]1CC[C@H]2[C@@H]3CCC4C[C@@H](CCC=C(c5cc(Cl)c(OCc6cccc([N+](=O)[O-])c6)c(C(=O)O)c5)c5cc(Cl)c(OCc6cccc([N+](=O)[O-])c6)c(C(=O)O)c5)CC[C@]4(C)[C@H]3CC[C@]12C (stereo partly specified),97,–,16,> 125,> 125,–,–,Not Active,–
